The target in data set [1] is T1, Lysosomal acid glucosylceramidase (Homo sapiens, UniProt P04062).
T1 sequence (P04062 whole entry): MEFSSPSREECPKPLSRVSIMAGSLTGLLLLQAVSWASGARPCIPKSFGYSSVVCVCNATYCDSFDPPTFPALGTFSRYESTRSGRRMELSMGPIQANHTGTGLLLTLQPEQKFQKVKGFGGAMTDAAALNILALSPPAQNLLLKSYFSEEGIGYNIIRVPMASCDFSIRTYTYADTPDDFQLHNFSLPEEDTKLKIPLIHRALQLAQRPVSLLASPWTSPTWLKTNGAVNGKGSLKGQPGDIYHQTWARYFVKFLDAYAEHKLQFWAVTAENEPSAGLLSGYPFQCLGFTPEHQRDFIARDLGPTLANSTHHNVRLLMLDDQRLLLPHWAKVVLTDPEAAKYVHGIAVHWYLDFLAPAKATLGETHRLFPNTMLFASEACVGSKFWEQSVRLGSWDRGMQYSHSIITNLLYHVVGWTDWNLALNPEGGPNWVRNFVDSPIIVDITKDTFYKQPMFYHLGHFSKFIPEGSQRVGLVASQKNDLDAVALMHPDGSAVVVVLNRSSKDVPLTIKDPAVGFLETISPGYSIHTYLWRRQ
The experiment in a line: Inhibition of human GCase assessed as formation of 4-methylumbelliferone from […] at pH 7 by luminescence spectrophotometry.

The nature of data set [2]: Solubility of the compound in presence of beta-cyclodextrin. The data set is classed as physicochemical.
For a further data set, the system named is Fibroblast. Nature of the data set: Cytotoxicity against human fibroblasts assessed as cell death up to 100 uM after 24 hrs by lactate dehydrogenase assay. Format: cell-based. In a few lines:
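Normal human fibroblasts were plated at 15,000 cells per 35 mm dish and incubated overnight. Medium with or without compound was then applied for 24 h. Cytotoxicity was measured by lactate dehydrogenase release in the collected supernatant. Cells were mycoplasma-tested beforehand.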

A further data set deals with Helix pomatia. Nature of the data set: Inhibition of Helix pomatia beta-mannosidase at 2 mM using beta-D-glycopyranoside after 10 to 30 mins in presence of beta-cyclodextrin by spectrophotometry. In a few lines: (§1)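 Commercial glycosidases were assayed with o-nitrophenyl (E. coli β-galactosidase) or p-nitrophenyl glycoside substrate near KM. Buffer was phosphate, or phosphate-citrate for mannosidases and amyloglucosidase, at each enzyme's optimal pH. Enzyme was added last. Incubation ran 10-30 min at 37 °C (55 °C for amyloglucosidase), then was quenched with 1 M Na2CO3 and read at A405. Free compounds were tested up to 1 mM; 1:1 βCD complexes up to 2 mM.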

Data set [3] in a line: Competitive inhibition of bovine liver beta-glucosidase assessed as formation of 4-methylumbelliferone from 4-methylumbelliferyl […] in presence of beta-cyclodextrin by Lineweaver-Burk Plot analysis. On the set-up: species or system Bos taurus.
Data set [4] has as its target T2, Beta-mannosidase (Homo sapiens) (UniProt O00462).
T2 sequence (whole entry): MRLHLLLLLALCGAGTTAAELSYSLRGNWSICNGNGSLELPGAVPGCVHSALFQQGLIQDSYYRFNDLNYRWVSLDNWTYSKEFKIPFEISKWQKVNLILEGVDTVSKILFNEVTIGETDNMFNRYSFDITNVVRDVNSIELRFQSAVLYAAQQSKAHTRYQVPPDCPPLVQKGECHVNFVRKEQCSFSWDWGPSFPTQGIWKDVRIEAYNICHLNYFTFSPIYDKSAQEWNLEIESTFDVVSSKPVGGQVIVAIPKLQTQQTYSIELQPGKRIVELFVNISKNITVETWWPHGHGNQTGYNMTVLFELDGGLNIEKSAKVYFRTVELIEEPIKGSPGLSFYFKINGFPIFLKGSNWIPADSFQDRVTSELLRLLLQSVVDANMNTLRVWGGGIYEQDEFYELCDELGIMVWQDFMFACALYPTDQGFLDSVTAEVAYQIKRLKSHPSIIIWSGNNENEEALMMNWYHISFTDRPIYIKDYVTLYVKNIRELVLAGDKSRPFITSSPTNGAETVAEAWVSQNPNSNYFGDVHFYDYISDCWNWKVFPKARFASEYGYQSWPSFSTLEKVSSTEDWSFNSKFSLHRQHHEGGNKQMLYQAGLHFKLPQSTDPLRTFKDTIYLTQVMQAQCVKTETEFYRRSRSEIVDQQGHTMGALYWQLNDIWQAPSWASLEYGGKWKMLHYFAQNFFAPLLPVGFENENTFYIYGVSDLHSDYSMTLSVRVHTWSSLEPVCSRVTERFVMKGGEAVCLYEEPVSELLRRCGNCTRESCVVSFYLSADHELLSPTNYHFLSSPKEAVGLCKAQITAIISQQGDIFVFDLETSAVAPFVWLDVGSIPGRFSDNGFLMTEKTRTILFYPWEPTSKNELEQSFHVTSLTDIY
Nature of the data set: Inhibition of human lysosomal beta-mannosidase assessed as formation of 4-methylumbelliferone from 4-methylumbelliferyl alpha-D-glucopyranoside up to 200 uM by luminescence spectrophotometry. In a few lines: (§2)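 Cells were scraped into ice-cold water (10⁶ cells/mL), sonicated and centrifuged, and protein was quantified. Lysate in 0.1% Triton X-100 was incubated at 37 °C with the matching 4-MU-conjugated glycoside in 0.1 M citrate, pH 4.5, with increasing chaperone or βCD-complex concentrations up to 200 μM. Reactions were stopped with glycine-NaOH, pH 10.7, and read at ex 340/em 460 nm.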

The species entered for data set [5] is Homo sapiens. The experiment in a line: Inhibition of human lysosomal beta-hexosaminidase assessed as formation of 4-methylumbelliferone from 4-methylumbelliferyl N-acetyl-beta-D-glucosaminide up to 200 uM in presence of beta-cyclodextrin by luminescence spectrophotometry. In a few lines: as §2
For data set [6], the species on record is Homo sapiens. The experiment in a line: Inhibition of human lysosomal beta-hexosaminidase assessed as formation of 4-methylumbelliferone from 4-methylumbelliferyl N-acetyl-beta-D-glucosaminide up to 200 uM by luminescence spectrophotometry. In a few lines:
as §2

Data set [7] deals with Lysosomal alpha-glucosidase (Homo sapiens) (UniProt P10253). The experiment in a line: Inhibition of human lysosomal alpha-glucosidase assessed as formation of 4-methylumbelliferone from 4-methylumbelliferyl alpha-D-glucopyranoside by luminescence spectrophotometry. The gist of the method: as §2
For a further data set, the system named is Saccharomyces cerevisiae. Nature of the data set: Inhibition of yeast alpha-glucosidase up to 1 mM using beta-D-glycopyranoside after 10 to 30 mins by spectrophotometry. The gist of the method: as §1
In data set [8] the target is Beta-glucosidase (Prunus dulcis). Nature of the data set: Inhibition of almond beta-glucosidase using beta-D-glycopyranoside after 10 to 30 mins by spectrophotometry.
Data set [9] in a line: Inhibition of almond beta-glucosidase using beta-D-glycopyranoside after 10 to 30 mins by spectrophotometry. Set-up: species or system Prunus dulcis. The gist of the method:
as §1

The test system of another data set is Aspergillus niger. Nature of the data set: Inhibition of Aspergillus niger amyloglucosidase up to 1 mM using beta-D-glycopyranoside after 10 to 30 mins by spectrophotometry. The gist of the method: as §1
The subject of another data set is Escherichia coli. Nature of the data set: Inhibition of Escherichia coli beta-galactosidase up to 1 mM using beta-D-glycopyranoside after 10 to 30 mins by spectrophotometry. The gist of the method:
as §1

One may read the Ki as the dissociation constant of the complex between target and ligand, obtained from inhibition or displacement.

The source made the active and inactive calls. No cut-off for these calls is given here. A value given as a limit tells only on which side of the number the result lay.

`O=C(CCC(F)(F)C(F)(F)C(F)(F)C(F)(F)C(F)(F)C(F)(F)F)NCCCCCCCCCNC(=S)N1[C@@H]2CO[C@H]1[C@H](O)[C@@H](O)[C@@H]2O`: the inhibitory constant (Ki) was 4.1 µM in data set [1] and 2.5 µM in [3]. Also, the solubility entry in [2] is “Soluble”. Besides, the Activity with Fibroblast was in the range of 45 to 75%. For the same compound, the inhibition result (with Helix pomatia; in data set [4]; in the data set listed under Homo sapiens [6]; in data set [7]) was “inactive” each time. Besides, the inhibition result in the data set listed under Homo sapiens [5] was “Active”.

Consider `O=C(CCC(F)(F)C(F)(F)C(F)(F)C(F)(F)C(F)(F)C(F)(F)F)NCCCCNC(=S)N1[C@@H]2CO[C@H]1[C@H](O)[C@@H](O)[C@@H]2O`, for which the inhibitory constant (Ki) is 11.9 µM in data set [1], above 100 µM in data set [8], above 100 µM in [9] and 0.13 µM in [3]. Besides, the inhibition result (in the data set with Saccharomyces cerevisiae; in the data set on Helix pomatia; in [4]; in the data set on Aspergillus niger; in the data set filed under Homo sapiens [6]; in data set [7]) was “inactive” throughout. Further, the inhibition entry in the data set on Escherichia coli was “inactive”. The solubility entry in data set [2] is on record as “Soluble”. Moreover, the Activity in the data set with Fibroblast fell in the range of 45 to 75%. Moreover, the inhibition result in the data set filed under Homo sapiens [5] is “Active”.

For the compound `O=C(CCC(F)(F)C(F)(F)C(F)(F)C(F)(F)F)NCCCCCCCCCNC(=S)N1[C@@H]2CO[C@H]1[C@H](O)[C@@H](O)[C@@H]2O`, the Ki came to 9.3 µM in data set [1] and 0.26 µM in [3]. In addition, in data set [2], the solubility result is given as “Soluble”. Also, the inhibition result (in the data set on Helix pomatia; in data set [4]; in the data set filed under Homo sapiens [6]; in data set [7]) was “inactive” throughout. The inhibition result in the data set filed under Homo sapiens [5] is “Active”.

As for `O=C(CCC(F)(F)C(F)(F)C(F)(F)C(F)(F)F)NCCCCNC(=S)N1[C@@H]2CO[C@H]1[C@H](O)[C@@H](O)[C@@H]2O`, the Ki in data set [1] is 35 µM; in data set [8], above 100 µM; in data set [9] it was above 100 µM; in data set [3] it was 1.3 µM. Moreover, the inhibition entry (with Saccharomyces cerevisiae; with Helix pomatia; in [4]; with Aspergillus niger; in the data set listed under Homo sapiens [6]; in data set [7]) was “inactive” in each case. Moreover, the inhibition entry with Escherichia coli was “inactive”. In data set [2], the solubility result is “Soluble”. Further, the inhibition entry in the data set listed under Homo sapiens [5] is “Active”.
